Measured values: ChEMBL document CHEMBL3596114, “SAR refinement of antileishmanial N(2),N(4)-disubstituted quinazoline-2,4-diamines” (Bioorg Med Chem, 2015)

Columns and labels:
Spleen = test: Cmax in Swiss-Webster mouse spleen at 10 mg/kg, ip after 4 hrs by UPLC-MS/MS analysis; format: ADME, organism-based; set-up: dose 10 mg/kg, route intraperitoneal; conditions: in vivo
Outline: (§1)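 Male Swiss Webster mice got a single 10 mg/kg ip dose in DMSO/PEG400/ethanol/water vehicle. Liver and spleen were excised at 4 and 12 h, rinsed, frozen and homogenized in water (liver 3-fold, spleen 4-fold dilution). Tissue concentrations were measured by UPLC-MS/MS (calibration 0.025–25 μM), triplicate determinations.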

Leishmania donovani [1] = test: Antileishmanial activity against Leishmania donovani infected in visceral leishmaniasis BALB/c mouse model assessed as reduction of liver parasitemia at 10 mg/kg/day, ip administered for 5 days; format: functional; conditions: 120 h
Outline: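 Acute murine visceral leishmaniasis model in female BALB/c mice (6–8 weeks). […] Liver parasitemia was expressed as % inhibition versus infected controls.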

[2] = Selectivity index, ratio of EC50 for mouse J774A.1 cells to EC50 for of beta-lactamase expressing Leishmania donovani MHOM/ET/67/L82 infected in CD-1 mouse peritoneal macrophages
Liver [3] = test: Cmax in Swiss-Webster mouse liver at 10 mg/kg, ip after 4 hrs by UPLC-MS/MS analysis; format: ADME, organism-based; set-up: dose 10 mg/kg, route intraperitoneal; conditions: in vivo; outline: as §1
[4] = Tmax in Swiss-Webster mouse plasma at 10 mg/kg, ip by UPLC-MS/MS analysis; format: ADME, organism-based
Outline: (§2)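 Male Swiss Webster mice (20–25 g) got a single ip dose of 10 mg/kg in DMSO/PEG400/ethanol/water (0.5:5:1:3.5, v/v). Blood was drawn at 0.25–12 h, n = 3 per time point, and plasma was extracted with methanol-water plus internal standard. Samples were run by UPLC-MS/MS in SRM positive mode (calibration 0.025–25 μM). AUC, Cmax, Tmax, terminal t1/2 and Vz/F came from noncompartmental analysis.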

Liver [5] = test: Half-life in mouse liver microsomes by UPLC analysis; format: ADME
Outline: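 Pooled mouse liver microsomes with NADPH were incubated and the parent compound quantified by UPLC-MS/MS. Half-life was obtained by fitting one-phase exponential decay to percent substrate remaining versus time.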

[6] = Cmax in Swiss-Webster mouse spleen at 10 mg/kg, ip after 12 hrs by UPLC-MS/MS analysis; format: ADME, organism-based; set-up: dose 10 mg/kg, route intraperitoneal; conditions: read-out: Cmax; outline: as §1
Leishmania donovani [7] = test: Antileishmanial activity against […] forms of beta-lactamase expressing Leishmania donovani MHOM/ET/67/L82 infected in CD-1 mouse peritoneal macrophages assessed as inhibition of beta-lactamase activity after 3 days by spectrophotometer assay; format: functional, organism-based; conditions: MHOM/ET/67/L82, 72 h
Outline: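 Intracellular L. donovani assay in macrophages run by an earlier method, with amphotericin B as the control drug. EC50 is the mean ± standard deviation of at least three independent experiments. Where a mean could not be obtained, the value comes from at least two determinations.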

Plasma = test: Cmax in Swiss-Webster mouse plasma at 10 mg/kg, ip by UPLC-MS/MS analysis; format: ADME, organism-based; set-up: dose 10 mg/kg, route intraperitoneal; conditions: in vivo; outline: as §2
Mus musculus [8] = test: Toxicity in BALB/c mouse assessed as induction of adverse events at 30 mg/kg/day, ip administered for 5 days; format: organism-based; conditions: in vivo, 120 h
Outline: (§3)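 Female BALB/c mice were dosed ip daily for 5 days at 10 or 30 mg/kg/day and observed for adverse effects.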

[9] = Apparent volume of distribution in Swiss-Webster mouse plasma at 10 mg/kg, ip by UPLC-MS/MS analysis; format: ADME, organism-based; conditions: read-out: Vz/F; outline: as §2
[10] = Cytotoxicity against mouse J774A.1 cells assessed as inhibition of cell viability after 72 hrs by MTT assay; format: cell-based; conditions: J774.A1, 72 h
Outline: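 J774A.1 murine macrophages were grown in RPMI with 10% FBS and penicillin/streptomycin at 37 °C, 5% CO2, and plated at 5 × 10^3 cells/well with serial compound dilutions for 72 h. MTT was added for 2 h, then cells were lysed with 10% SDS in 50% DMF for 3–5 h and read at 570 nm. EC50 came from a four-parameter fit, at least three independent experiments, podophyllotoxin control.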

[11] = Cmax in Swiss-Webster mouse liver at 10 mg/kg, ip after 12 hrs by UPLC-MS/MS analysis; format: ADME, organism-based; set-up: dose 10 mg/kg, route intraperitoneal; conditions: read-out: Cmax; outline: as §1
Mus musculus [12] = test: Toxicity in BALB/c mouse assessed as induction of adverse events at 10 mg/kg/day, ip administered for 5 days; format: organism-based; conditions: in vivo, 120 h; outline: as §3
[13] = Half-life in Swiss-Webster mouse plasma at 10 mg/kg, ip by UPLC-MS/MS analysis; format: ADME, organism-based; outline: as §2
[14] = AUC in Swiss-Webster mouse plasma at 10 mg/kg, ip by UPLC-MS/MS analysis; format: ADME, organism-based; outline: as §2

Row | SMILES | selectivity ratio [2] | EC50 (Leishmania donovani [7]) [µM] | EC50 [10] [µM] | further results
1 | CC(C)Nc1nc(NCc2ccccc2)nc2ccccc12 | 19 | 0.38 | 7.2 | Cmax (Spleen): 16.5 µM; inhibition in vivo at 10 mg/kg/day (Leishmania donovani [1]): 23.8%; Cmax (Liver [3]): 20.2 µM; Tmax [4]: 0.25 h; t1/2 (Liver [5]): 0.7 h; concentration at 12 h [6]: 0.18 µM; Cmax (Plasma): 2.15 µM; Activity (Mus musculus [8]): Toxic; Vd/F [9]: 1.15 L/kg; concentration at 12 h [11]: 0.54 µM; Activity (Mus musculus [12]): Non-toxic; half-life [13]: 2.1 h; AUC(0-inf) [14]: 7.14 µM·h
2 | COc1ccc(CNc2nc(NCc3ccccc3)c3ccccc3n2)cc1 | 5.7 | 0.72 | 4.1 | 
3 | COc1cc([C@@H]2c3cc4c(cc3[C@H](O)[C@H]3COC(=O)[C@H]23)OCO4)cc(OC)c1OC [PODOFILOX] |  |  | 0.021 | 
4 | CNc1nc(NCc2ccccc2)nc2ccccc12 | 100 |  | 15 | 
5 | c1coc(CNc2nc(NC3CCC3)nc3ccccc23)c1 |  | > 25 |  | 
6 | CNc1nc(NCc2ccco2)c2ccccc2n1 |  | > 25 |  | 
7 | CNc1nc(NCCO)nc2ccccc12 |  | > 25 |  | 
8 | COc1ccc(CNc2nc(NCc3ccccc3)nc3ccccc23)cc1 | 2.1 | 2.5 | 5.2 | 
9 | CC(C)Nc1nc(NCc2ccccc2)c2ccccc2n1 | 3.4 | 2 | 6.7 | 
10 | CC(C)Nc1nc(NC2CC2)nc2ccccc12 | > 5 | 8 | > 40 | 
11 | COc1ccc(CNc2nc(NCc3ccc(OC)cc3)c3ccccc3n2)cc1 | 0.37 | 6 | 2.2 | 
12 | Cc1ccc(CNc2nc(NCc3ccc(C)cc3)c3ccccc3n2)cc1 | 2.6 | 1.1 | 2.9 | 
13 | CNc1nc(NC(C)C)nc2ccccc12 |  | > 25 |  | 
14 | Cc1ccc(CNc2nc(NCc3ccccc3)c3ccccc3n2)cc1 | 5.1 | 0.89 | 4.5 | 
15 | C[C@@H]1[C@H](O)[C@@H](C)/C=C/C=C/C=C/C=C/C=C/C=C/C=C/[C@H](O[C@@H]2O[C@H](C)[C@@H](O)[C@H](N)[C@@H]2O)C[C@@H]2O[C@](O)(C[C@@H](O)C[C@@H](O)[C@H](O)CC[C@@H](O)C[C@@H](O)CC(=O)O[C@H]1C)C[C@H](O)[C@H]2C(=O)O [AMPHOTERICIN B] |  | 0.041 |  | 
16 | c1ccc(CNc2nc(NCc3ccccc3)c3ccccc3n2)cc1 |  |  | 5.5 | 
17 | CNc1nc(NC2CCCC2)nc2ccccc12 | 8.9 | 4.4 | 39 | 
18 | CC(C)Nc1nc(NCc2ccco2)nc2ccccc12 | 0.75 | 11 | 8.3 | 
19 | CCCCCCCCCCCCCCCCOP(=O)([O-])OCC[N+](C)(C)C [MILTEFOSINE] |  |  |  | inhibition in vivo at 10 mg/kg/day (Leishmania donovani [1]): 93.6%

Row | SMILES | selectivity ratio [2] | EC50 (Leishmania donovani [7]) [µM] | EC50 [10] [µM] | further results
20 | CNc1nc(NCc2ccco2)nc2ccccc12 |  | 20 |  | 
21 | CC(C)Nc1nc(NC(C)C)c2ccccc2n1 | > 13 | 2.3 | > 30 | 
22 | CC(C)Nc1nc(NC2CC2)c2ccccc2n1 | 5.1 | 6.1 | 31 | 
23 | CCNc1nc(NC)c2ccccc2n1 |  | > 25 |  | 
24 | c1coc(CNc2nc(NC3CCCCC3)nc3ccccc23)c1 | 1.3 | 4 | 5.3 | 
25 | Cc1ccccc1-c1nc(NCc2ccccc2)nc2ccccc12 |  | > 10 |  | 
26 | CNc1nc(NC)c2ccccc2n1 | > 17.5 | 7.6 | > 133 | 
27 | Clc1ccc(CNc2nc(NCc3ccccc3)nc3ccccc23)cc1 | 5.6 | 0.82 | 4.6 | 
28 | CC(C)Nc1nc(NCc2ccco2)c2ccccc2n1 |  |  | 17 | 
29 | c1ccc(CNc2nc(OCc3ccccc3)c3ccccc3n2)cc1 | 5.1 | 0.65 | 3.3 | 
30 | CC(C)Nc1nc(Nc2ccccc2)c2ccccc2n1 | 6.3 | 1.9 | 12 | 
31 | Clc1ccc(CNc2nc(NCc3ccccc3)c3ccccc3n2)cc1 | 5.2 | 0.61 | 3.2 | Cmax (Spleen): 26.6 µM; inhibition in vivo at 10 mg/kg/day (Leishmania donovani [1]): 12%; Cmax (Liver [3]): 25.3 µM; Tmax [4]: 0.5 h; t1/2 (Liver [5]): 1.47 h; concentration at 12 h [6]: 11.4 µM; Cmax (Plasma): 1.4 µM; Activity (Mus musculus [8]): Toxic; Vd/F [9]: 22.3 L/kg; concentration at 12 h [11]: 8.51 µM; Activity (Mus musculus [12]): Non-toxic; half-life [13]: 9.3 h; AUC(0-inf) [14]: 15.7 µM·h
32 | Cc1ccccc1-c1nc(NCc2ccccc2)c2ccccc2n1 |  | > 10 |  | 
33 | c1ccc(CNc2nc(-c3ccccc3)c3ccccc3n2)cc1 |  | > 10 |  | 
34 | Cc1ccc(CNc2nc(NCc3ccccc3)nc3ccccc23)cc1 | 5.4 | 0.39 | 2.1 | 
35 | c1coc(CNc2nc(NC3CCCC3)nc3ccccc23)c1 |  | > 25 |  | 
36 | CC(C)Nc1nc(NCC2CCCO2)c2ccccc2n1 (stereo unspecified) | 5.2 | 8.9 | 46 | 
37 | CCNc1nc(NC(C)C)nc2ccccc12 | > 4.8 | 6.3 | > 30 | 
